Source: ChEMBL document CHEMBL2177043, “HIV-1 X4 activities of polycationic "viologen" based dendrimers by interaction with the chemokine receptor CXCR4: study of structure-activity relationship” (J Med Chem, 2012)
The source made the active and inactive calls. The rule behind the calls is not given here.

Key:
[1] = target: T1, C-C chemokine receptor type 5 (Homo sapiens, UniProt P51681); test: Antagonist activity against CCR5 expressed in U87.CD4.CCR5 cells assessed as inhibition of CCL3L1-induced calcium signaling incubated for 10 mins by FLIPR
T1 sequence (P51681 whole entry, looked up): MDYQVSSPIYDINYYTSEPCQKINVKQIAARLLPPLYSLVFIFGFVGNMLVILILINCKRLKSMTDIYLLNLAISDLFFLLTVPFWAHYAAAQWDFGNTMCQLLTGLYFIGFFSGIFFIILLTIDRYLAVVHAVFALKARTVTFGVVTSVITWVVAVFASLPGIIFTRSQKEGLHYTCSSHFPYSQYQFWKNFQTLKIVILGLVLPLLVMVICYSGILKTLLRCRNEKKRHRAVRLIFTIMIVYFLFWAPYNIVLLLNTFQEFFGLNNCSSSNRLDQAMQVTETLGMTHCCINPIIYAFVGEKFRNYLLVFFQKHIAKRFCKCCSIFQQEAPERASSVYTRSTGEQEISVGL

[2] = target: T2, C-X-C chemokine receptor type 4 (Homo sapiens, UniProt P61073); test: Agonist activity against CXCR4 expressed in U87.CD.CXCR4 cells assessed as stimulation of calcium signaling incubated for 10 mins by FLIPR; type: functional, cell-based
T2 sequence (P61073 whole entry): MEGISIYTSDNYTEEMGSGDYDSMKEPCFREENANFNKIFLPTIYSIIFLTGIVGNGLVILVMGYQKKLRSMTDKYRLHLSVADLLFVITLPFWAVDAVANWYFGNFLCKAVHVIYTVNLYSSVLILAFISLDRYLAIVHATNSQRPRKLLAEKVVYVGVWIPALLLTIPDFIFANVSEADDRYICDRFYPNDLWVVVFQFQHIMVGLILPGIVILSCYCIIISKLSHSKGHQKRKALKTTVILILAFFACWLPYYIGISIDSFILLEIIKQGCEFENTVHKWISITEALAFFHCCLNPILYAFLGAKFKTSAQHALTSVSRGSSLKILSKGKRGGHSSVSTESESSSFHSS
Procedure, shortened: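 U87.CD4 cells stably carrying CXCR4 or CCR5, trypsinized and seeded at 2 × 10⁴ cells/well on 0.2% gelatin the day before. Loaded with Fluo-3 AM (4 μM, 45 min, 37 °C), washed, then exposed to test agents alone at varied concentrations in assay buffer for 10 min at 37 °C. Cytosolic Ca²⁺ rise monitored over time by FLIPR to detect any agonist-triggered signal.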

[3] = target: T2, C-X-C chemokine receptor type 4; test: Inhibition of anti-CXCR4 mAbs clone 1D9 binding to CXCR4 in human SUPT1 cells incubated for 30 mins by FACS
[4] = target: T2, C-X-C chemokine receptor type 4; test: Inhibition of CXCL-12'AF647 binding to CXCR4 in human SUPT1 cells incubated for 15 mins by FACS; type: cell-based
Procedure, shortened: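 SupT1 cells (high CXCR4) washed, then incubated 15 min at room temperature with compounds at varied concentrations in HBSS containing 20 mM HEPES and 0.2% BSA, pH 7.4. CXCL12-AF647 added at 25 ng/mL final for 30 min at room temperature. Cells washed, fixed in 1% paraformaldehyde, and read by flow cytometry on FL4.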

[5] = target: T2, C-X-C chemokine receptor type 4; test: Inhibition of anti-CXCR4 mAbs clone 173 binding to CXCR4 in human SUPT1 cells incubated for 30 mins by FACS
[6] = target: T2, C-X-C chemokine receptor type 4; test: Inhibition of anti-CXCR4 mAbs clone 12G5 binding to CXCR4 in human SUPT1 cells incubated for 30 mins by FACS
[7] = target: T2, C-X-C chemokine receptor type 4; test: Antagonist activity against CXCR4 expressed in U87.CD.CXCR4 cells assessed as inhibition of CXCL12-induced calcium signaling incubated for 10 mins by FLIPR; type: functional, cell-based
Procedure, shortened: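 U87.CD4.CXCR4 cells seeded at 2 × 10⁴/well on 0.2% gelatin the day before, loaded with 4 μM Fluo-3 AM for 45 min at 37 °C, washed, then preincubated with compounds at varied concentrations in assay buffer for 10 min at 37 °C. Challenged with 25 ng/mL CXCL12; Ca²⁺ flux followed over time by FLIPR.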

[8] = target: T1, C-C chemokine receptor type 5; test: Antagonist activity against CCR5 expressed in U87.CD4.CCR5 cells assessed as inhibition of CCL3L1-induced calcium signaling incubated for 10 mins by FLIPR; type: functional, cell-based
Procedure, shortened: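 U87.CD4.CCR5 cells seeded at 2 × 10⁴/well on 0.2% gelatin the day before, loaded with 4 μM Fluo-3 AM for 45 min at 37 °C, washed, then preincubated with compounds at varied concentrations in assay buffer for 10 min at 37 °C. Stimulated with 10 ng/mL LD78β (CCL3L1); Ca²⁺ flux recorded by FLIPR.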

[9] = system: Human immunodeficiency virus 1; test: Antiviral activity against X4 HIV1 NL4.3 infected in human PBMC assessed as inhibition of viral replication pre-incubated for 30 mins measured 5 days post infection by MTT assay; type: functional, organism-based; conditions: Human immunodeficiency virus 1, NL4.3
Procedure, shortened: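 Human PBMC infected with HIV-1 NL4.3. IC₅₀ is the concentration inhibiting viral replication by 50%, averaged over two independent experiments. Cytotoxicity (CC₅₀, 50% loss of PBMC viability) evaluated in the same assay.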

[10] = target: T1, C-C chemokine receptor type 5; test: Agonist activity against CCR5 expressed in U87.CD4.CCR5 cells assessed as stimulation of calcium signaling incubated for 10 mins by FLIPR
[11] = Cytotoxicity against human PBMC cells by MTT assay; type: cell-based
[12] = Cytotoxicity against human MT4 cells by MTT assay; type: cell-based
[13] = system: Human immunodeficiency virus 1; test: Antiviral activity against X4 HIV1 NL4.3 infected in human MT4 cells assessed as inhibition of viral replication pre-incubated for 30 mins […]; type: functional, organism-based; conditions: Human immunodeficiency virus 1, NL4.3, MT4

Compound | inhibition [1] | Activity [2] | IC50 [3] | inhibition [3] | IC50 [4] | IC50 [5] | inhibition [5] | IC50 [6] | inhibition [6] | IC50 [7] | inhibition [7] | IC50 [8] | IC50 [9] | Activity [10] | CC50 [11] | CC50 [12] | IC50 [13]
CC[n+]1ccc(-c2cc[n+](Cc3cc(C[n+]4ccc(-c5cc[n+](CC)cc5)cc4)cc(C[n+]4ccc(-c5cc[n+](Cc6cc(C[n+]7ccc(-c8cc[n+](Cc9cc(C[n+]%10ccc(-c%11cc[n+](CC)cc%11)cc%10)cc(C[n+]%10ccc(-c%11cc[n+](CC)cc%11)cc%10)c9)cc8)cc7)cc(C[n+]7ccc(-c8cc[n+](Cc9cc(C[n+]%10ccc(-c%11cc[n+](CC)cc%11)cc%10)cc(C[n+]%10ccc(-c%11cc[n+](CC)cc%11)cc%10)c9)cc8)cc7)c6)cc5)cc4)c3)cc2)cc1.F[P-](F)(F)(F)(F)F.F[P-](F)(F)(F)(F)F.F[P-](F)(F)(F)(F)F.F[P-](F)(F)(F)(F)F.F[P-](F)(F)(F)(F)F.F[P-](F)(F)(F)(F)F.F[P-](F)(F)(F)(F)F.F[P-](F)(F)(F)(F)F.F[P-](F)(F)(F)(F)F.F[P-](F)(F)(F)(F)F.F[P-](F)(F)(F)(F)F.F[P-](F)(F)(F)(F)F.F[P-](F)(F)(F)(F)F.F[P-](F)(F)(F)(F)F.F[P-](F)(F)(F)(F)F.F[P-](F)(F)(F)(F)F.F[P-](F)(F)(F)(F)F.F[P-](F)(F)(F)(F)F | Dose-dependent effect | inactive | 464 nM | Dose-dependent effect | 309 nM | 378 nM | Dose-dependent effect | 260 nM | Dose-dependent effect | 294 nM | Dose-dependent effect | 4860 nM | 0.34 µg/mL | inactive | 20 µg/mL | 11 µg/mL | 0.8 µg/mL
CC[n+]1ccc(-c2cc[n+](Cc3cc(C[n+]4ccc(-c5cc[n+](CC)cc5)cc4)cc(C[n+]4ccc(-c5cc[n+](Cc6cc(C[n+]7ccc(-c8cc[n+](Cc9cc(C[n+]%10ccc(-c%11cc[n+](CC)cc%11)cc%10)cc(C[n+]%10ccc(-c%11cc[n+](CC)cc%11)cc%10)c9)cc8)cc7)cc(C[n+]7ccc(-c8cc[n+](Cc9cc(C[n+]%10ccc(-c%11cc[n+](Cc%12cc(C[n+]%13ccc(-c%14cc[n+](Cc%15cc(C[n+]%16ccc(-c%17cc[n+](CC)cc%17)cc%16)cc(C[n+]%16ccc(-c%17cc[n+](CC)cc%17)cc%16)c%15)cc%14)cc%13)cc(C[n+]%13ccc(-c%14cc[n+](Cc%15cc(C[n+]%16ccc(-c%17cc[n+](CC)cc%17)cc%16)cc(C[n+]%16ccc(-c%17cc[n+](CC)cc%17)cc%16)c%15)cc%14)cc%13)c%12)cc%11)cc%10)cc(C[n+]%10ccc(-c%11cc[n+](Cc%12cc(C[n+]%13ccc(-c%14cc[n+](Cc%15cc(C[n+]%16ccc(-c%17cc[n+](CC)cc%17)cc%16)cc(C[n+]%16ccc(-c%17cc[n+](CC)cc%17)cc%16)c%15)cc%14)cc%13)cc(C[n+]%13ccc(-c%14cc[n+](Cc%15cc(C[n+]%16ccc(-c%17cc[n+](CC)cc%17)cc%16)cc(C[n+]%16ccc(-c%17cc[n+](CC)cc%17)cc%16)c%15)cc%14)cc%13)c%12)cc%11)cc%10)c9)cc8)cc7)c6)cc5)cc4)c3)cc2)cc1.F[P-](F)(F)(F)(F)F.F[P-](F)(F)(F)(F)F.F[P-](F)(F)(F)(F)F.F[P-](F)(F)(F)(F)F.F[P-](F)(F)(F)(F)F.F[P-](F)(F)(F)(F)F.F[P-](F)(F)(F)(F)F.F[P-](F)(F)(F)(F)F.F[P-](F)(F)(F)(F)F.F[P-](F)(F)(F)(F)F.F[P-](F)(F)(F)(F)F.F[P-](F)(F)(F)(F)F.F[P-](F)(F)(F)(F)F.F[P-](F)(F)(F)(F)F.F[P-](F)(F)(F)(F)F.F[P-](F)(F)(F)(F)F.F[P-](F)(F)(F)(F)F.F[P-](F)(F)(F)(F)F.F[P-](F)(F)(F)(F)F.F[P-](F)(F)(F)(F)F.F[P-](F)(F)(F)(F)F.F[P-](F)(F)(F)(F)F.F[P-](F)(F)(F)(F)F.F[P-](F)(F)(F)(F)F.F[P-](F)(F)(F)(F)F.F[P-](F)(F)(F)(F)F.F[P-](F)(F)(F)(F)F.F[P-](F)(F)(F)(F)F.F[P-](F)(F)(F)(F)F.F[P-](F)(F)(F)(F)F.F[P-](F)(F)(F)(F)F.F[P-](F)(F)(F)(F)F.F[P-](F)(F)(F)(F)F.F[P-](F)(F)(F)(F)F.F[P-](F)(F)(F)(F)F.F[P-](F)(F)(F)(F)F.F[P-](F)(F)(F)(F)F.F[P-](F)(F)(F)(F)F.F[P-](F)(F)(F)(F)F.F[P-](F)(F)(F)(F)F.F[P-](F)(F)(F)(F)F.F[P-](F)(F)(F)(F)F | Dose-dependent effect | inactive | 180 nM | Dose-dependent effect | 101 nM | 108 nM | Dose-dependent effect | 111 nM | Dose-dependent effect | 89.1 nM | Dose-dependent effect | 542 nM | 1.07 µg/mL | inactive | 20 µg/mL | 9 µg/mL | 1.4 µg/mL
Cc1cn(CCC[n+]2ccc(-c3cc[n+](Cc4cc(C[n+]5ccc(-c6cc[n+](CCCn7cc(C)c(=O)[nH]c7=O)cc6)cc5)cc(-[n+]5ccc(-c6cc[n+](-c7cc(C[n+]8ccc(-c9cc[n+](CCCn%10cc(C)c(=O)[nH]c%10=O)cc9)cc8)cc(C[n+]8ccc(-c9cc[n+](CCCn%10cc(C)c(=O)[nH]c%10=O)cc9)cc8)c7)cc6)cc5)c4)cc3)cc2)c(=O)[nH]c1=O.F[P-](F)(F)(F)(F)F.F[P-](F)(F)(F)(F)F.F[P-](F)(F)(F)(F)F.F[P-](F)(F)(F)(F)F.F[P-](F)(F)(F)(F)F.F[P-](F)(F)(F)(F)F.F[P-](F)(F)(F)(F)F.F[P-](F)(F)(F)(F)F.F[P-](F)(F)(F)(F)F.F[P-](F)(F)(F)(F)F | Dose-dependent effect | inactive | 3080 nM | Dose-dependent effect | 3400 nM | 660 nM | Dose-dependent effect | 724 nM | Dose-dependent effect | 21000 nM | Dose-dependent effect | > 32200 nM | 4.62 µg/mL | inactive | > 100 µg/mL | > 100 µg/mL | 2.4 µg/mL
